Measured values collected from several papers.
Target: Bone morphogenetic protein receptor type-1B (BMPR1B, Homo sapiens, UniProt O00238)

`F[C@@H]1CCN(c2nccc(-c3cnn4ncccc34)n2)C1` has a remaining binding of 72% (binding; 1 µM).
`CN([C@@H]1CCc2c(CC(=O)O)c3cc(S(C)(=O)=O)ccc3n2C1)S(=O)(=O)c1ccc(F)cc1` has a remaining binding of 100% (cell-free assay, competition with immobilised ligand; 1 µM).
The remaining binding of `CN(CCCC(F)(F)F)c1nccc(-c2cnn3ncccc23)n1` is reported as 93% (binding; 1 µM).
`COc1cnc(Nc2cccc(S(N)(=O)=O)c2)nc1N1CCN(c2ccccc2)CC1` gave a remaining binding of 87% (binding, competition with immobilised ligand; 1 µM).
`CC1CCCN1c1nccc(-c2cnn3ncccc23)n1` (stereo not shown) gave a remaining binding of 84% (binding; 1 µM).
The remaining binding of `O=C(NCCCN1CCOCC1)c1ccc(Nc2ncc(Cl)c(-c3ccc(Cl)s3)n2)cc1` is reported as 56% (binding, competition with immobilised ligand; 1 µM).
With `O=C1CCc2cc(Nc3cc(OC4CCOCC4)c([N+](=O)[O-])cc3Cl)ccc2N1` the remaining binding was 87% (cell-free assay, competition with immobilised ligand; 1 µM).
`COc1ccnn2ncc(-c3ccnc(N(C)C)n3)c12` gave a remaining binding of 51% (binding; 1 µM).
For `C=CC(=O)N1CCC(C(=O)NCC(=O)N2CCN(c3nc(-c4cnc(N)nc4C(F)F)nc(N4CCOCC4)n3)CC2)CC1`, the remaining binding was 64% (binding, competition with immobilised ligand; 1 µM).
The remaining binding of `O=C(c1ccc(Nc2nccc(-c3cc4ccccc4s3)n2)cc1)N1CCC(N2CCCC2)CC1` is reported as 41% (binding, competition with immobilised ligand; 1 µM).
`CCOC(=O)c1cc2cc(-c3cc(C(=O)NCc4ccc(C(=O)O)cc4)nn3C)ccc2[nH]1` gave a remaining binding of 96% (cell-free assay, competition with immobilised ligand; 0.1 µM).
With `O=C(NCC1CCOCC1)c1n[nH]cc1NC(=O)c1c(F)cccc1F` the remaining binding was 90% (binding, competition with immobilised ligand; 1 µM).
The remaining binding of `CN(C)c1ncc(F)c(-c2cnn3ncccc23)n1` is reported as 64% (binding; 1 µM).
For `Cc1cnc(Nc2ccc(C(=O)N3CCC(N4CCCC4)CC3)cc2)nc1-c1cc2ccccc2s1`, the remaining binding was 26% (binding, competition with immobilised ligand; 1 µM).
For `Cc1cc(C)c(-n2ccn3nc(-c4cccnc4)cc23)cc1NC(=O)c1cc(C#N)cc(S(F)(F)(F)(F)F)c1`, the remaining binding was 72.3% (cell-free assay, competition with immobilised ligand; 0.1 µM).
`CN(C)c1nccc(-c2cnn3ncccc23)n1` has a remaining binding of 76% (binding; 1 µM).
`CCCCN(CCCC)C(=O)CN1C[C@H](c2cc(OC)c3c(c2)OCO3)[C@@H](C(=O)O)[C@@H]1CC(C)(C)CCC` gave a remaining binding of 59% (cell-free assay, competition with immobilised ligand; 1 µM).
The remaining binding of `N[C@@H]1CCN(c2nccc(-c3cnn4ncccc34)n2)C1` is reported as 94% (binding; 1 µM).
`O=c1nc(-c2ccccn2)sc2ccccc12` has a remaining binding of 75% (cell-free assay, competition with immobilised ligand; 1 µM).
`CNC(=O)[C@@H]1CC[C@@H](n2c(-c3ccc4cnccc4c3)nc3ccc(C(=O)NCc4cccc(C(N)=O)c4)cc32)C1` gave a remaining binding of 80% (binding, competition with immobilised ligand; 1 µM).
The remaining binding of `CC1=C(C#N)C(c2ccc3c(c2)c(NC(=O)c2ccccc2C)nn3C)C(C#N)=C(C)N1` is reported as 91% (cell-free assay, competition with immobilised ligand; 1 µM).
The remaining binding of `FC(F)(F)Oc1cccc(-c2cnc3ccc(-c4ccncc4)nn23)c1` is reported as 22% (cell-free assay, competition with immobilised ligand; 5 µM).
